Assay outcomes from PubChem.
This is a sample that favours compounds with a hit; in the whole collection about 1.4% have one here.
Thrombin inh = inhibitors of human thrombin | alpha-thrombin, Boc-VPR-AMC fluorogenic substrate cleavage | inhibition, % at 5 µM | P00734 | 0.26% of 220,000 active;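 active means inhibition at or above 40%; inactive means inhibition below 40%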;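 further: 0% = enzyme with no compound and 100% = wells without enzyme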
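Material: human alpha-thrombin protein; Also added: Boc-VPR-AMC substrate, 15 µM final; Timing: enzyme reaction carried out at room temperature; Signal: fluorescence, ex 355 nm, em 460 nm; Measure: % inhibition of thrombin; Controls: enzyme without compound as high, wells lacking enzyme as low.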
m-calpain inh = inhibitors of pig calpain II | AID 1236 | inhibition, % at 16 µM | 0.37% of 220,000 active | purified calpain II, fluorogenic peptide substrate, 30 min;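 active means inhibition above about 50%, limit read from the data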
FXIa inh 1536 = factor XIa (human) inhibition; AID 798; inhibition, % at 5 µM; purified FXIa, Boc-Glu-Ala-Arg-AMC fluorogenic substrate; P03951; 0.14% of 220,000 active;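 active means inhibition of at least 40%; inactive means inhibition below 40%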;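 further: fluorescence of freed AMC excited at 355 nm; 0% = enzyme without compound and 100% = no enzyme blank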
Target sequence (P03951 19-387 limits assumed): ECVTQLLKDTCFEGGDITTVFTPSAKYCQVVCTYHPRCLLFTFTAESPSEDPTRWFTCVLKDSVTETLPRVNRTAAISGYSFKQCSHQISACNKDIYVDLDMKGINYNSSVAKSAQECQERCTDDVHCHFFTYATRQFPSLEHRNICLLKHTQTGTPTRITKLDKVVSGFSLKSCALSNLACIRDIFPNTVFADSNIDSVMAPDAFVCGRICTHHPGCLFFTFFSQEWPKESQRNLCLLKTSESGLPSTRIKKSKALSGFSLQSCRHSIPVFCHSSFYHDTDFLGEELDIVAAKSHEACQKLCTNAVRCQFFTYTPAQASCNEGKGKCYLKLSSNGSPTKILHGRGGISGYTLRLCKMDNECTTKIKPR
Target sequence (P03951 388-625 limits assumed): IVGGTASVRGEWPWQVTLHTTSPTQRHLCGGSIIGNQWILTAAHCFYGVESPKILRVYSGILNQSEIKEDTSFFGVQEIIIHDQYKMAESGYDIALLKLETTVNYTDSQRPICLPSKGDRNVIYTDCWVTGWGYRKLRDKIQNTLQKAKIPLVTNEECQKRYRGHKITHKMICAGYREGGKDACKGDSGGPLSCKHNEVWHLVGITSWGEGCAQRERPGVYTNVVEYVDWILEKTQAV
hK5 inh = kallikrein 5 (human) inhibition; inhibition, % at 5 µM; Q9Y337; recombinant hK5, fluorogenic AMC substrate cleavage; 0.59% of 210,000 active;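 active means inhibition of 40% or more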;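 further: 0% = enzyme controls without compound and 100% = no-enzyme blanks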
FXIIa inh 1536 = inhibitors of human coagulation factor XIIa; P00748; purified FXIIa, Boc-QGR-AMC fluorogenic substrate, 2 h; inhibition, % at 5 µM; 0.3% of 220,000 active; AID 800; in the data active means inhibition above about 40%;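 further: 0% = enzyme with no compound and 100% = blank without enzyme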
Starred values were filed as active, the others as inactive; . = not tested or not shown.

SMILES	Thrombin inh	m-calpain inh	FXIa inh 1536	hK5 inh	FXIIa inh 1536
O=C(c1ccc(N2CCCC2=O)cc1)N1CCCCCC1	-6.8	83.6*	31.8	-12.2	57.4*
Cc1ccc(C2C=C(c3ccccc3)Nc3nc(N4C(=O)CCC4=O)nn32)cc1 (centres undefined)	48.1*	-150.4	1.7	0.4	6.3
COc1cc(OC)cc(-c2n[nH]c(=S)n2-c2ccc3c(c2)OCCO3)c1	40.9*	7.4	35.0	16.3	.
Cc1ccc(NCc2nnc(SCC(=O)N(Cc3ccccc3)C(C)(C)C)o2)c(C)c1	-4.7	60.2*	-6.9	2.0	-5.1
O=C(Nc1cccc(-c2nc3cccnc3s2)c1)C1c2ccccc2Oc2ccccc21	4.0	54.5*	6.5	-13.1	15.2
O=C(c1cnc2sccn2c1=O)N(Cc1ccccc1)c1ccccn1	-8.0	85.2*	-10.3	6.5	5.5
COc1ccc(CCNS(=O)(=O)c2ccc3c(c2)OCCO3)cc1OC	24.3	16.0	9.7	68.9*	27.2
CCOC(=O)C1CCCN(C2CC(=O)N(c3ccc(C)cc3)C2=O)C1 (centres undefined)	12.4	3.2	12.3	40.5*	19.2
COc1ccc(C(=O)COC(=O)CNC(=O)c2cc(OC)cc(OC)c2)cc1	-3.3	13.8	3.6	-7.7	2.2
CCC(CC)C(=O)Nc1ccc(Sc2ccc([N+](=O)[O-])cc2)cc1	-3.1	32.7	7.6	-3.9	15.2
CCNC(=S)Nn1cnc2ccccc21	0.1	-17.4	-4.7	1.0	6.8
CCOC(=O)N1CCN(C(=O)c2ccc3c(c2)ncn3C2CCCC2)CC1	1.2	27.0	4.6	-30.1	15.8
Cc1ccc(N=Nc2c(N)n(-c3ccccc3)[nH]c2=O)cc1	21.8	7.8	17.6	40.4*	16.2
O=C(N/N=C(\CC(=O)c1cccs1)C(F)(F)F)c1ccncc1	8.2	18.9	36.9	61.4*	23.5
Cc1cccc(Cn2c(=O)n(CCCC(=O)NCc3ccco3)c(=O)c3ccccc32)c1	-3.7	2.1	-3.1	-12.6	5.2
CC(=O)n1nc(-c2ccc(C)cc2)nc1NCc1ccc(F)cc1	93.8*	-18.6	-8.8	-24.4	-7.2
Cc1ccc2oc(NC(=O)N3CCOCC3)cc(=O)c2c1	-0.9	-83.7	0.5	2.8	80.0*
COc1ccccc1NC(=S)N/N=C1\CC(C)(C)Oc2ccc(O)cc21	9.3	-21.9	30.5	56.5*	36.0
CN(C)CCn1c(=O)n(-c2cccc(Cl)c2)c(=O)c2c3c(sc21)CCCCC3	-6.9	-2.9	3.7	-6.7	7.8
CC(C)CCNC(=O)COC(=O)c1cc(Br)c(Br)s1	-5.4	26.1	-4.2	-3.0	8.1
CCCCCC(=O)Nc1cccc(C2=NOC3(C2)C[C@@H](C(N)=O)N(C(=O)c2cc([N+](=O)[O-])cc([N+](=O)[O-])c2)C3)c1 (some centres undefined)	-3.2	-66.8	0.0	0.4	6.5
O=C(O)CCCNC(=O)/C(=C\C=C\c1ccccc1)NC(=O)c1ccccc1Cl	-6.6	17.1	-2.4	-3.2	7.7
Cc1cc(C)cc(OCC(=O)Nc2ccc(N3CCCC3)cc2)c1	1.8	8.1	15.9	5.5	45.2*
Cc1cccc(CN2CCN(CC(=O)N3CCCC3)C2=O)c1	2.6	12.4	42.9*	-17.4	8.0
Cc1c(Cl)c(=O)oc2cc(OC(C)C)ccc12	0.7	-449.9	6.8	-17.6	8.2
SMILES	Thrombin inh	m-calpain inh	FXIa inh 1536	hK5 inh	FXIIa inh 1536
O=C(Nc1ccc(Cl)cc1)Nc1nc(-c2sccc2Br)cs1	-3.6	14.2	-6.0	4.5	-6.2
COC(=O)CCCCCC(CCC(=O)OC)NC(C)=O (centres undefined)	23.5	7.6	6.2	51.4*	15.8
O=C(CN1CCN(c2ccc(F)cc2)CC1)Nc1ccccc1[N+](=O)[O-]	-3.4	13.2	-3.4	-1.5	7.9
O=C(O)c1cccc(N/C(=N\S(=O)(=O)c2ccccc2)c2ccccc2)c1	0.6	5.2	1.8	7.4	7.1
Cc1ccc(C)c(S(=O)(=O)ON2C(=O)c3ccccc3C2=O)c1	47.8*	9.6	62.4*	9.3	77.1*
Cc1cc(C)n(/N=C/c2ccccc2)c(=O)c1C#N	-6.5	21.4	-0.5	-11.0	57.5*
Cn1nccc1-c1cc(Cl)cc(Cl)c1O	73.3*	20.3	-7.5	-6.9	0.2
c1ccc(-c2cc3c(ccc4nonc43)nn2)cc1	-1.9	-8.7	-1.9	4.3	10.8
Cc1cc(C)c(C(=O)COC(=O)CCNS(=O)(=O)c2c(Cl)cccc2Cl)cc1C	-6.9	50.6*	5.9	-14.5	7.1
CCCCN(C)C(=S)Nc1ccc2nc3n(c(=O)c2c1)CCCCC3	-2.1	25.6	2.2	5.5	9.6
CC(=O)N1C(=O)/C(=C2\SC(=S)N(c3c(C)n(C)n(-c4ccccc4)c3=O)C2=O)c2ccccc21	50.1*	-1.4	-5.8	9.6	5.6
CC(=O)N/N=C(\N)c1nonc1N	-5.4	-13.1	-2.0	-1.0	3.3
C/C(CC(=O)Nc1ccc(Cl)c(Cl)c1)=N\NC(=O)C(=O)N1CCCCC1	-10.9	1.4	-3.6	-3.5	1.5
COc1ccc(CC(=O)Nc2cc(C)ccn2)cc1	29.7	4.6	10.2	82.0*	-0.5
Cc1ccnc(NC(=O)C2CCCN(S(=O)(=O)c3cnc[nH]3)C2)c1 (centres undefined)	70.2*	7.8	-10.3	15.3	-8.3
O=C(c1ccc(Cl)cc1Cl)N1CCC(c2nc3c(nnn3Cc3ccco3)c(=O)[nH]2)CC1	-2.1	70.4*	-6.5	-9.9	5.8
CNC(=S)N(CCc1c(C)[nH]c2ccc(C)cc12)Cc1ccco1	0.1	-10.6	5.2	-7.3	8.8
Cc1ccc(C(=O)OCC(=O)c2ccc(Cl)s2)s1	-5.2	-5.2	1.7	0.1	2.3
O=C(O)/C=C/C(=O)N1CCN(C(c2ccccc2)c2ccccc2)CC1	5.6	-16.3	4.0	-11.1	3.0
COc1ccc(CN(C)Cc2ccccc2)c(OC)c1OC	-3.8	-3.0	8.7	-13.8	11.0
O=C(O)c1ccccc1SCC(=O)N1CCOCC1	40.9*	9.1	32.7	28.9	17.9
CC(C)NC(=O)C(=O)NNC(=O)CCc1ccccc1	-6.2	-28.9	4.7	2.7	8.9
Cc1ccc(CN2CCN(/N=C/c3ccc(C)s3)CC2)c(C)c1	-9.8	3.6	-4.3	-17.9	-0.5
Cc1ncc(CN=Cc2ccc(Cl)cc2)c(N)n1	-5.4	-14.2	-2.1	-0.8	7.5
O=C(CN1CCCc2ccccc21)NCCc1ccc(Cl)cc1	-5.4	10.3	-3.0	0.8	5.7
CC12CCC(c3c(C(=O)Nc4nccs4)nn(-c4ccccc4)c31)C2(C)C (centres undefined)	13.8	6.0	11.5	52.0*	22.1
Cc1cc(C(=O)OCC(=O)c2cccc([N+](=O)[O-])c2)c2cccc(C)c2n1	60.7*	-286.4	-12.8	-10.8	3.0
CCN(CC)S(=O)(=O)c1ccc2oc(C(=O)NCc3ccc(C)cc3)c(C)c2c1	-4.2	63.4*	-5.7	-8.3	-0.7
